# ChEMBL document CHEMBL5724801, “EUbOPEN Chemogenomics Library - Multiplex” (2024)
# Values joined by “and” are separate entries in the source; they are usually repeats but may differ in a detail not shown here. Equal values may be shown once.
# Tested on: HEK-293T
# Test: Multiplex assay against HEK293T
# Format: toxicity, cell-based
# Details: human
# Method in brief: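 Cells stained live at seeding with Hoechst33342, BioTracker Green Microtubule Cytoskeleton Dye, MitoTracker Red and Annexin V Alexa Fluor 680 were imaged on a CQ1 microscope at 37°C and 5% CO2 after compound addition. Their classification by CellPathfinder machine-learning gating ran from Hoechst high-intensity objects versus normal cells, to healthy, pyknosed or fragmented nuclei among normal cells, to mitotic or apoptotic among pyknosed cells. Tubulin, mitochondrial-mass and membrane-permeability phenotypes are per cents of healthy-nucleus cells.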
# [1] = 12 h, 1 µM, compound concentration 1 uM
# [2] = 12 h, 10 µM, compound concentration 10 uM
# [3] = 24 h, 1 µM, compound concentration 1 uM
# [4] = 24 h, 10 µM, compound concentration 10 uM
# [5] = 48 h, 1 µM, compound concentration 1 uM
# [6] = 48 h, 10 µM, compound concentration 10 uM
structure (smiles),measurement,setting,value
Cc1c(CC(=O)O)c2cccnc2n1Cc1ccc(S(C)(=O)=O)cc1C(F)(F)F [FEVIPIPRANT],Population Apoptotic (%),[1],27% and 41%
same,Population Fragmented Nuclei (%),[1],6% and 7%
same,Population Healthy Nuclei (%),[1],83% and 79%
same,Population Hoechst High Intensity Objects (%),[1],5% and 7%
same,Population Membrane Permeable-Phenotype (%),[1],0%
same,Population Mitochondria Different-Phenotype (%),[1],32% and 52%
same,Population Mitotic Cells (%),[1],72% and 58%
same,Population Normal (%),[1],94% and 92%
same,Population Pyknosed Nuclei (%),[1],9% and 12%
same,Population Tubulin-Different-Phenotype (%),[1],22% and 16%
same,Total Cell Count,[1],471 and 370
same,Population Apoptotic (%),[2],33% and 52%
same,Population Fragmented Nuclei (%),[2],5% and 11%
same,Population Healthy Nuclei (%),[2],80% and 75%
same,Population Hoechst High Intensity Objects (%),[2],6% and 10%
same,Population Membrane Permeable-Phenotype (%),[2],0%
same,Population Mitochondria Different-Phenotype (%),[2],46% and 66%
same,Population Mitotic Cells (%),[2],66% and 47%
same,Population Normal (%),[2],93% and 89%
same,Population Pyknosed Nuclei (%),[2],13% and 12%
same,Population Tubulin-Different-Phenotype (%),[2],29% and 32%
same,Total Cell Count,[2],417 and 303
same,Population Apoptotic (%),[3],22% and 43%
same,Population Fragmented Nuclei (%),[3],8% and 7%
same,Population Healthy Nuclei (%),[3],81% and 82%
same,Population Hoechst High Intensity Objects (%),[3],3% and 4%
same,Population Membrane Permeable-Phenotype (%),[3],1% and 0%
same,Population Mitochondria Different-Phenotype (%),[3],18% and 37%
same,Population Mitotic Cells (%),[3],77% and 56%
same,Population Normal (%),[3],96% and 95%
same,Population Pyknosed Nuclei (%),[3],10%
same,Population Tubulin-Different-Phenotype (%),[3],18% and 14%
same,Total Cell Count,[3],637 and 457
same,Population Apoptotic (%),[4],33% and 50%
same,Population Fragmented Nuclei (%),[4],8% and 9%
same,Population Healthy Nuclei (%),[4],80% and 81%
same,Population Hoechst High Intensity Objects (%),[4],5% and 11%
same,Population Membrane Permeable-Phenotype (%),[4],0%
same,Population Mitochondria Different-Phenotype (%),[4],31% and 44%
same,Population Mitotic Cells (%),[4],66% and 50%
same,Population Normal (%),[4],94% and 88%
same,Population Pyknosed Nuclei (%),[4],10% and 8%
same,Population Tubulin-Different-Phenotype (%),[4],20%
same,Total Cell Count,[4],499 and 334
same,Population Apoptotic (%),[5],16% and 20%
same,Population Fragmented Nuclei (%),[5],13% and 11%
same,Population Healthy Nuclei (%),[5],79% and 82%
same,Population Hoechst High Intensity Objects (%),[5],1% and 2%
same,Population Membrane Permeable-Phenotype (%),[5],2% and 0%
same,Population Mitochondria Different-Phenotype (%),[5],12% and 16%
same,Population Mitotic Cells (%),[5],83% and 79%
same,Population Normal (%),[5],98% and 97%
same,Population Pyknosed Nuclei (%),[5],7% and 6%
same,Population Tubulin-Different-Phenotype (%),[5],12% and 10%
same,Total Cell Count,[5],1065 and 713
same,Population Apoptotic (%),[6],29% and 45%
same,Population Fragmented Nuclei (%),[6],14%
same,Population Healthy Nuclei (%),[6],78% and 77%
same,Population Hoechst High Intensity Objects (%),[6],4% and 7%
same,Population Membrane Permeable-Phenotype (%),[6],0% and 1%
same,Population Mitochondria Different-Phenotype (%),[6],24% and 22%
same,Population Mitotic Cells (%),[6],70% and 55%
same,Population Normal (%),[6],95% and 92%
same,Population Pyknosed Nuclei (%),[6],7% and 8%
same,Population Tubulin-Different-Phenotype (%),[6],14% and 17%
same,Total Cell Count,[6],794 and 491
CN1CCN(c2cc(-c3ccccc3)nc(N)n2)CC1,Population Apoptotic (%),[1],40% and 34%
same,Population Fragmented Nuclei (%),[1],8% and 5%
same,Population Healthy Nuclei (%),[1],79% and 84%
same,Population Hoechst High Intensity Objects (%),[1],6%
same,Population Membrane Permeable-Phenotype (%),[1],0%
same,Population Mitochondria Different-Phenotype (%),[1],35% and 48%
same,Population Mitotic Cells (%),[1],60% and 65%
same,Population Normal (%),[1],93%
same,Population Pyknosed Nuclei (%),[1],11% and 10%
same,Population Tubulin-Different-Phenotype (%),[1],21% and 16%
same,Total Cell Count,[1],383 and 354
same,Population Apoptotic (%),[2],23% and 36%
same,Population Fragmented Nuclei (%),[2],7% and 6%
same,Population Healthy Nuclei (%),[2],82% and 81%
same,Population Hoechst High Intensity Objects (%),[2],7% and 10%
same,Population Membrane Permeable-Phenotype (%),[2],0%
same,Population Mitochondria Different-Phenotype (%),[2],46% and 63%
same,Population Mitotic Cells (%),[2],76% and 63%
same,Population Normal (%),[2],92% and 89%
same,Population Pyknosed Nuclei (%),[2],9% and 12%
same,Population Tubulin-Different-Phenotype (%),[2],30% and 20%
same,Total Cell Count,[2],416 and 296
same,Population Apoptotic (%),[3],20% and 36%
same,Population Fragmented Nuclei (%),[3],9%
same,Population Healthy Nuclei (%),[3],79% and 82%
same,Population Hoechst High Intensity Objects (%),[3],4%
same,Population Membrane Permeable-Phenotype (%),[3],1%
same,Population Mitochondria Different-Phenotype (%),[3],16% and 24%
same,Population Mitotic Cells (%),[3],79% and 63%
same,Population Normal (%),[3],95%
same,Population Pyknosed Nuclei (%),[3],11% and 8%
same,Population Tubulin-Different-Phenotype (%),[3],12% and 8%
same,Total Cell Count,[3],488 and 480
same,Population Apoptotic (%),[4],44% and 34%
same,Population Fragmented Nuclei (%),[4],13% and 9%
same,Population Healthy Nuclei (%),[4],75% and 79%
same,Population Hoechst High Intensity Objects (%),[4],6% and 9%
same,Population Membrane Permeable-Phenotype (%),[4],0%
same,Population Mitochondria Different-Phenotype (%),[4],32% and 50%
same,Population Mitotic Cells (%),[4],55% and 65%
same,Population Normal (%),[4],93% and 90%
same,Population Pyknosed Nuclei (%),[4],11%
same,Population Tubulin-Different-Phenotype (%),[4],19% and 17%
same,Total Cell Count,[4],577 and 378
same,Population Apoptotic (%),[5],23% and 14%
same,Population Fragmented Nuclei (%),[5],13%
same,Population Healthy Nuclei (%),[5],78% and 80%
same,Population Hoechst High Intensity Objects (%),[5],1% and 2%
same,Population Membrane Permeable-Phenotype (%),[5],1% and 0%
same,Population Mitochondria Different-Phenotype (%),[5],12% and 14%
same,Population Mitotic Cells (%),[5],76% and 85%
same,Population Normal (%),[5],98% and 97%
same,Population Pyknosed Nuclei (%),[5],7% and 6%
same,Population Tubulin-Different-Phenotype (%),[5],12% and 9%
same,Total Cell Count,[5],745 and 804
same,Population Apoptotic (%),[6],16% and 27%
same,Population Fragmented Nuclei (%),[6],17% and 13%
same,Population Healthy Nuclei (%),[6],75% and 81%
same,Population Hoechst High Intensity Objects (%),[6],3%
same,Population Membrane Permeable-Phenotype (%),[6],0% and 1%
same,Population Mitochondria Different-Phenotype (%),[6],25% and 24%
same,Population Mitotic Cells (%),[6],83% and 72%
same,Population Normal (%),[6],96%
same,Population Pyknosed Nuclei (%),[6],6% and 4%
same,Population Tubulin-Different-Phenotype (%),[6],14% and 11%
same,Total Cell Count,[6],861 and 645
